Assay results from ChEMBL document CHEMBL1121626, “Quantitative structure-activity relationships for N-[N',N'-disubstituted-amino)acetyl]arylamines for local anesthetic activity and acute toxicity” (J Med Chem, 1980).
Active and inactive are the calls of the source. No cut-off for these calls is given here.

Key:
[1] = system: Mus musculus; assay: Compound was evaluated for lethal dose (pLD50 = log1/LD50 in mol/kg.); type: toxicity, organism-based; details: in vivo
How it was run: (§1)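 Mice, groups of 10 randomized animals; aqueous drug solution given intravenously at 0.2 mL/20 g body weight. Percentage dead scored 5 days after start of experiment; LD50 derived by the usual statistical method, reported with 95% confidence interval.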

[2] = system: Oryctolagus cuniculus; assay: Compound was evaluated for anesthetic dose (pAD = log 1/AD; AD = anesthetic dose)
[3] = Partition coefficient (logP) (cyclohexane); type: physicochemical; details: cyclohexane/water
How it was run: (§2)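 Partition coefficients were measured by Brändström's titrimetric method at 25 °C in 1-octanol/water or cyclohexane/water. Amine hydrochloride in aqueous solution pre-saturated with the solvent was one-fifth neutralized with NaOH, then solvent was added. The pH was held at its original value by automatic alkali addition until equilibrium. Each value is the mean of eight determinations, reported with 95% confidence intervals.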

[4] = organism: Mus musculus; assay: Antiarrhythmic activity (arrhythmy induced by HCCl3 in mice) measured as its effect on ventricular fibrillation; No effect; type: functional, organism-based; details: Heart
[5] = Partition coefficient (logP); type: physicochemical; details: octanol/water; how it was run: as §2
[6] = system: Oryctolagus cuniculus; assay: Anaesthetic activity measured as anaesthetic dose (AD) required to nullify the rabbit corneal reflex after 5 min; type: functional, Cornea
How it was run: (§3)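 Aqueous drug solution, 0.25 mL, applied to rabbit cornea for 1 min, then wiped off. 100 regular mechanical stimulations were given. The minimal active dose is the concentration that abolished the corneal reflex at 5 min. Testing was repeated until 10 concordant results were obtained, with experimental error no more than 10%.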

[7] = Intravenous lethal dose of the compound; type: ADME, organism-based; details: mouse, in vivo; how it was run: as §1
[8] = system: Mus musculus; assay: Delay of respiratory arrest was observed at 10 mg/kg ip in mice in antiarrhythmic assay; type: functional, Heart; details: route intraperitoneal
[9] = Dissociation constant was observed; type: physicochemical
How it was run: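 Values for water-insoluble compounds were obtained by extrapolation. Two values were derived indirectly from P = P'(1 + 10^(pKa − pH)), using P' measured at pH 12 and 7.34, or at pH 7.2 and 6.0.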

[10] = Compound was evaluated for the apparent partition coefficient at pH 7.4; type: physicochemical; details: octanol/water
How it was run: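 Apparent partition coefficient at pH 7.4 was calculated from the octanol/water log P and pKa using P = P'(1 + 10^(pKa − pH)).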

[11] = system: Oryctolagus cuniculus; assay: Anaesthetic activity measured as anaesthetic dose (AD) required to nullify the rabbit corneal reflex after 5 min;d = Irritant; type: functional, organism-based; details: Cornea; how it was run: as §3
[12] = system: Mus musculus; assay: Delay of respiratory arrest was observed at 5 mg/kg ip in mice in antiarrhythmic assay; type: functional, Heart; details: route intraperitoneal

Row | Compound | pLD50 [1] | pAD [2] | logP [3] | Activity [4] | logP [5] | AD [6] [mM] | LD50 [7] [µmol/kg] | Increase [8] [%] | pKa [9] | logD [10] | AD [11] | Increase [12] [%]
1 | CCCN(CCC)CC(=O)NCc1ccccc1.Cl | 3.59 | 1.75 | 2.386 | inactive | 3.11 | 17.5 | 254 | – | – | – | – | –
2 | CCN(CC)CC(=O)NC(c1ccccc1)c1ccccc1.Cl | 3.67 | 1.82 | 3.2 | inactive | 3.74 | 15 | 212 | 27.8 | – | – | – | –
3 | CCN(CC)CC(=O)NC1c2ccccc2-c2ccccc21.Cl | 3.83 | 1.82 | 3.067 | inactive | 3.64 | 15.1 | 146 | – | 7.98 | 2.96 | – | –
4 | CCN(CC)CC(=O)NCc1ccccc1.Cl | 3.42 | 0.93 | 1.02 | inactive | 2.14 | 117 | 376 | 25 | 8.07 | 1.39 | – | –
5 | CCN(CC)CCOC(=O)c1ccc(N)cc1.Cl [PROCAINE HYDROCHLORIDE] | – | – | – | inactive | – | 36.7 | 169 | – | – | – | – | –
6 | CN(C)CC(=O)NCc1ccccc1.Cl | 3.13 | – | -0.453 | inactive | 1.11 | – | 735 | – | 7.62 | 0.681 | Irritant | –
7 | CCN(CC)CC(=O)NC1CCc2ccccc21.Cl (stereo not given) | 3.62 | 1.45 | 1.645 | inactive | 2.74 | 27.9 | 238 | – | 8.19 | 1.88 | – | –
8 | CCCCN(CCCC)CC(=O)NCc1ccccc1.Cl | 3.93 | 1.8 | 3.791 | inactive | 4.16 | 16 | 116 | – | – | – | – | 33.2
9 | CCN(CC)CC(=O)NCc1ccccc1-c1ccccc1.Cl | 3.89 | 1.82 | 3.2 | inactive | 3.74 | 34.5 | 128 | – | – | – | – | 20.5
10 | Cl.O=C(CN1CCCCC1)NCc1ccccc1 | 3.61 | 0.73 | 1.198 | inactive | 2.27 | 186 | 245 | – | 7.71 | 1.78 | – | –
11 | CCCCCN(CCCCC)CC(=O)NCc1ccccc1.Cl | – | 1.53 | 5.259 | inactive | 5.19 | 29.3 | – | – | – | – | – | –
12 | O=C(CN1CCCC1)NCc1ccccc1 | 3.44 | 0.71 | 0.156 | inactive | 1.69 | 196 | 361 | – | 8.27 | 0.769 | – | –
13 | CCN(CC)CC(=O)NC1CC(c2ccccc2)c2ccccc21.Cl (stereo not given) | 3.78 | 1.55 | 4.153 | inactive | 4.41 | 55.8 | 164 | – | – | – | – | –
14 | CCN(CC)CC(=O)NC1c2ccccc2CCc2ccccc21.Cl | 3.86 | 1.25 | 4.153 | inactive | 4.41 | 20.9 | 139 | – | – | – | – | –
15 | CCCN(CCC)CC(=O)NC1c2ccccc2-c2ccccc21.Cl | – | 1.68 | 4.44 | inactive | 4.61 | 20.9 | – | – | 7.28 | 4.37 | – | –
16 | CCCN(CCC)CC(=O)NC1CCc2ccccc21.Cl (stereo not given) | 3.84 | 1.89 | 3.277 | inactive | 3.79 | 12.8 | 145 | – | – | – | – | –
17 | Cl.O=C(CN1CCOCC1)NCc1ccccc1 | 2.77 | 0.73 | -1.132 | inactive | 0.672 | 185 | 1720 | – | 4.98 | 0.67 | – | –
